In ChEMBL document CHEMBL1921722, “In vitro and in vivo evaluation of select kahalalide F analogs with antitumor and antifungal activities” (Bioorg Med Chem, 2011):
In brackets after ≈: the same amount, converted by molar mass.

Key:
OVCAR-3 = assay: Cytotoxicity against human OVCAR3 cells assessed as cell growth at 800 nM by sulforhodamine B assay relative to control; format: functional; conditions: read-out: Activity
PC-3 [1] = assay: Cytotoxicity against human PC3 cells assessed as cell growth at 800 nM by sulforhodamine B assay relative to control; format: functional; conditions: read-out: Activity
HL-60(TB) = assay: Cytotoxicity against human HL-60(TB) cells assessed as cell growth at 80 nM by sulforhodamine B assay relative to control; format: functional; conditions: read-out: Activity
NCI/ADR-RES = assay: Cytotoxicity against human NCI/ADR-RES cells assessed as cell growth at 80 uM by sulforhodamine B assay relative to control; format: functional; conditions: read-out: Activity
UACC-257 [2] = assay: Cytotoxicity against human UACC257 cells assessed as cell growth at 80 nM by sulforhodamine B assay relative to control; format: functional; conditions: read-out: Activity
SF-268 [3] = assay: Cytotoxicity against human SF268 cells assessed as cell growth at 8 nM by sulforhodamine B assay relative to control; format: functional; conditions: read-out: Activity
Aspergillus fumigatus = assay: Antimicrobial activity against Aspergillus fumigatus ATCC 90906 by CLSI method; format: functional, organism-based
K562 = assay: Cytotoxicity against human K562 cells assessed as cell growth at 8 nM by sulforhodamine B assay relative to control; format: functional; conditions: read-out: Activity
DU-145 [4] = assay: Cytotoxicity against human DU145 cells assessed as cell growth at 800 nM by sulforhodamine B assay relative to control; format: functional; conditions: read-out: Activity
A498 = assay: Cytotoxicity against human A498 cells assessed as cell growth at 80 nM by sulforhodamine B assay relative to control; format: functional; conditions: read-out: Activity
In short: (§1)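 Run at NCI in the DTP 60-cell-line human tumor panel by standard procedure. Compounds were first screened at a single concentration, then tested at five tenfold-spaced concentrations. GI50 is the concentration reducing treated-cell growth to half that of untreated controls; TGI is the concentration completely halting growth.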

NCI-H460 [5] = assay: Cytotoxicity against human NCI-H460 cells assessed as cell growth at 800 nM by sulforhodamine B assay relative to control; format: functional; conditions: read-out: Activity
OVCAR-5 [6] = assay: Cytotoxicity against human OVCAR5 cells assessed as cell growth at 80 uM by sulforhodamine B assay relative to control; format: functional; conditions: read-out: Activity
MDA-MB-231 = assay: Cytotoxicity against human MDA-MB-231 cells assessed as cell growth at 8 uM by sulforhodamine B assay relative to control; format: functional; conditions: read-out: Activity
HCT-15 = assay: Cytotoxicity against human HCT15 cells assessed as cell growth at 80 nM by sulforhodamine B assay relative to control; format: functional; conditions: read-out: Activity
SF-295 = assay: Cytotoxicity against human SF295 cells assessed as cell growth at 8 nM by sulforhodamine B assay relative to control; format: functional; conditions: read-out: Activity
HCC 2998 = assay: Cytotoxicity against human HCC2998 cells assessed as cell growth at 80 nM by sulforhodamine B assay relative to control; format: functional; conditions: read-out: Activity
T47D = assay: Cytotoxicity against human T47D cells assessed as cell growth at 800 nM by sulforhodamine B assay relative to control; format: functional; conditions: read-out: Activity
UACC-257 [7] = assay: Cytotoxicity against human UACC257 cells assessed as cell growth at 800 nM by sulforhodamine B assay relative to control; format: functional; conditions: read-out: Activity
OVCAR-5 [8] = assay: Cytotoxicity against human OVCAR5 cells assessed as cell growth at 8 nM by sulforhodamine B assay relative to control; format: functional; conditions: read-out: Activity
M14 [9] = assay: Cytotoxicity against human M14 cells assessed as cell growth at 8 nM by sulforhodamine B assay relative to control; format: functional; conditions: read-out: Activity
NCI-H23 = assay: Cytotoxicity against human NCI-H23 cells assessed as cell growth at 80 uM by sulforhodamine B assay relative to control; format: functional; conditions: read-out: Activity
NCI-H226 [10] = assay: Cytotoxicity against human NCI-H226 cells assessed as cell growth at 800 nM by sulforhodamine B assay relative to control; format: functional; conditions: read-out: Activity
DU-145 [11] = assay: Cytotoxicity against human DU145 cells assessed as cell growth at 80 uM by sulforhodamine B assay relative to control; format: functional; conditions: read-out: Activity
NCI-H226 [12] = assay: Cytotoxicity against human NCI-H226 cells by sulforhodamine B assay; format: functional
In short: (§2)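 NCI Developmental Therapeutics Program 60-cell-line human tumor panel screen, run at NCI. A single-concentration pre-screen was followed by a five-concentration dose-response in 10-fold steps. GI50 is the concentration that reduces growth of treated cells to half that of untreated control cells. TGI is the concentration that completely halts growth.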

NCI-H460 [13] = assay: Cytotoxicity against human NCI-H460 cells assessed as cell growth at 8 nM by sulforhodamine B assay relative to control; format: functional; conditions: read-out: Activity
OVCAR-4 = assay: Cytotoxicity against human OVCAR4 cells assessed as cell growth at 8 uM by sulforhodamine B assay relative to control; format: functional; conditions: read-out: Activity
A549 = assay: Cytotoxicity against human A549 cells assessed as cell growth at 80 uM by sulforhodamine B assay relative to control; format: functional; conditions: read-out: Activity; in short: as §1
M14 [14] = assay: Cytotoxicity against human M14 cells assessed as cell growth at 8 uM by sulforhodamine B assay relative to control; format: functional; conditions: read-out: Activity
OVCAR-8 = assay: Cytotoxicity against human OVCAR8 cells assessed as cell growth at 8 nM by sulforhodamine B assay relative to control; format: functional; conditions: read-out: Activity
RPMI-8226 = assay: Cytotoxicity against human RPMI8226 cells assessed as cell growth at 800 nM by sulforhodamine B assay relative to control; format: functional; conditions: read-out: Activity
PC-3 [15] = assay: Cytotoxicity against human PC3 cells by sulforhodamine B assay; format: functional; in short: as §2
Malme-3M = assay: Cytotoxicity against human MALME-3M cells assessed as cell growth at 800 nM by sulforhodamine B assay relative to control; format: functional; conditions: read-out: Activity
SN12C = assay: Cytotoxicity against human SN12C cells assessed as cell growth at 800 nM by sulforhodamine B assay relative to control; format: functional; conditions: read-out: Activity
SK-MEL-5 = assay: Cytotoxicity against human SK-MEL-5 cells assessed as cell growth at 8 nM by sulforhodamine B assay relative to control; format: functional; conditions: read-out: Activity
MOLT-4 = assay: Cytotoxicity against human MOLT4 cells assessed as cell growth at 80 uM by sulforhodamine B assay relative to control; format: functional; conditions: read-out: Activity
KM12 = assay: Cytotoxicity against human KM12 cells assessed as cell growth at 8 nM by sulforhodamine B assay relative to control; format: functional; conditions: read-out: Activity
UACC-62 = assay: Cytotoxicity against human UACC62 cells assessed as cell growth at 8 uM by sulforhodamine B assay relative to control; format: functional; conditions: read-out: Activity
HCT-116 = assay: Cytotoxicity against human HCT116 cells assessed as cell growth at 80 nM by sulforhodamine B assay relative to control; format: functional; conditions: read-out: Activity
HT-29 = assay: Cytotoxicity against human HT-29 cells assessed as cell growth at 80 nM by sulforhodamine B assay relative to control; format: functional; conditions: read-out: Activity
SF-268 [16] = assay: Cytotoxicity against human SF268 cells assessed as cell growth at 80 nM by sulforhodamine B assay relative to control; format: functional; conditions: read-out: Activity
TK-10 = assay: Cytotoxicity against human TK10 cells assessed as cell growth at 80 uM by sulforhodamine B assay relative to control; format: functional; conditions: read-out: Activity
SK-OV-3 = assay: Cytotoxicity against human SKOV3 cells assessed as cell growth at 800 nM by sulforhodamine B assay relative to control; format: functional; conditions: read-out: Activity

Compound `C/C=C1\NC(=O)[C@H](Cc2ccccc2)NC(=O)[C@@H](C(C)C)NC(=O)[C@@H]([C@@H](C)CC)NC(=O)[C@H](NC(=O)[C@H](NC(=O)[C@H](CCCNCc2ccc(F)c(C)c2)NC(=O)[C@H]2CCCN2C(=O)[C@H](NC(=O)[C@@H](NC(=O)[C@@H](NC(=O)[C@H](NC(=O)CCCC(C)C)C(C)C)[C@@H](C)O)C(C)C)C(C)C)[C@@H](C)CC)[C@@H](C)OC(=O)[C@H](C(C)C)NC1=O` has a growth at 0.8 µM (OVCAR-3) of 39%, a growth at 0.8 µM (PC-3 [1]) of -54% and a growth at 0.08 µM (HL-60(TB)) of 97%. For the same compound, the growth at 80 µM (NCI/ADR-RES) was -60%, the growth at 0.08 µM (UACC-257 [2]) was 101% and the growth at 0.008 µM (SF-268 [3]) was 97%. It also gave an IC50 (Aspergillus fumigatus) of 3090 nM, an MFC (Aspergillus fumigatus) of 10 µM (≈ 16 µg/mL) and an MIC (Aspergillus fumigatus) of 10 µM (≈ 16 µg/mL). It also gave a growth at 0.008 µM (K562) of 101%, a growth at 0.8 µM (DU-145 [4]) of -85% and a growth at 0.08 µM (A498) of 108%. It also gave a growth at 0.8 µM (NCI-H460 [5]) of 104%, a growth at 80 µM (OVCAR-5 [6]) of -98% and a growth at 8 µM (MDA-MB-231) of -55%. It also gave a growth at 0.08 µM (HCT-15) of 103%, a growth at 0.008 µM (SF-295) of 99% and a growth at 0.08 µM (HCC 2998) of 105%. For the same compound, the growth at 0.8 µM (T47D) was -50%, the growth at 0.8 µM (UACC-257 [7]) was 88% and the growth at 0.008 µM (OVCAR-5 [8]) was 107%. The growth at 0.008 µM (M14 [9]) was 105%, the growth at 80 µM (NCI-H23) was -82% and the growth at 0.8 µM (NCI-H226 [10]) was 98%. The growth at 80 µM (DU-145 [11]) was -91%, the GI50 (NCI-H226 [12]) was 1480 nM and the TGI (NCI-H226 [12]; read-out: pTGI (converted)) was 3020 nM. The growth at 0.008 µM (NCI-H460 [13]) was 104%, the growth at 8 µM (OVCAR-4) was -65% and the growth at 80 µM (A549) was 1%. It also gave a growth at 8 µM (M14 [14]) of -99%, a growth at 0.008 µM (OVCAR-8) of 107% and a growth at 0.8 µM (RPMI-8226) of 59%. The LC50 (PC-3 [15]) was 708 nM, the GI50 (PC-3 [15]; read-out: GI50) was 165 nM and the TGI (PC-3 [15]; read-out: TGI) was 342 nM. For the same compound, the GI50 (PC-3 [15]; read-out: pGI50 (converted)) was 166 nM, the TGI (PC-3 [15]; read-out: pTGI (converted)) was 339 nM and the growth at 0.8 µM (Malme-3M) was 102%. For the same compound, the growth at 0.8 µM (SN12C) was 87%, the growth at 0.008 µM (SK-MEL-5) was 99% and the growth at 80 µM (MOLT-4) was 9%. For the same compound, the growth at 0.008 µM (KM12) was 107%, the growth at 8 µM (UACC-62) was -98% and the growth at 0.08 µM (HCT-116) was 96%. The growth at 0.08 µM (HT-29) was 102%, the growth at 0.08 µM (SF-268 [16]) was 99% and the growth at 80 µM (TK-10) was -9%. The growth at 0.8 µM (SK-OV-3) was -46%.
